The record followed here is ChEMBL document CHEMBL1156114 (Bioorg Med Chem Lett, 2009).

Where only a bound is given, the exact number is not on record here.

The target in data set [1] is T1, Thymidine kinase (Varicella-zoster virus, UniProt P0C0E6).
T1 sequence (P0C0E6 whole entry): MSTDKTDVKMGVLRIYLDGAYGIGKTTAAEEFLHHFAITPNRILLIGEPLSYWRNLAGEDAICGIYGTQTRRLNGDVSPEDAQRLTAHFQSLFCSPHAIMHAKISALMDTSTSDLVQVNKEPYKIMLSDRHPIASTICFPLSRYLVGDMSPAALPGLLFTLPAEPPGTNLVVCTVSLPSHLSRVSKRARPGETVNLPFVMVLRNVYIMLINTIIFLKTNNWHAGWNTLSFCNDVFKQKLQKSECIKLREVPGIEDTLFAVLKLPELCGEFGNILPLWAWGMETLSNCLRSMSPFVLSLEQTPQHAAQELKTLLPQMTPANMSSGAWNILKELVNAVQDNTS
Kind of data set: Displacement of [CH3-3H]deoxythymidine from Varicella zoster virus recombinant thymidine kinase after 30 mins. The arrangement: species or system Human alphaherpesvirus 3. An outline of the steps:
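Inhibition of VZV TK phosphorylation of 1 µM [CH3-3H]dThd (0.1 µCi) in 50 mM Tris-HCl pH 8.0, 2.5 mM MgCl2, 10 mM DTT, 2.5 mM ATP, 10 mM NaF, 1 mg/mL BSA. Reaction started with enzyme, 37 °C for 30 min. Product captured on DE-81 discs, washed in ammonium formate then ethanol, and counted by scintillation. IC50 is the concentration inhibiting phosphorylation by 50%.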

Data set [2] can be described thus: Cytotoxicity against human HEL cells assessed as alteration of cell morphology by microscopy. The data set is classed as cell-based. The method in brief:
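Confluent human embryonic lung (HEL) cell cultures, run in parallel with a VZV plaque-reduction assay. Compound added at varying concentrations in duplicate. Cells were examined by microscope for altered morphology. MCC is the lowest compound concentration that gives a microscopically detectable change in cell morphology.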

The target in data set [3] is T2, Thymidine kinase (Varicella-zoster virus) (UniProt P0C0E6).
T2 sequence (whole entry): T1 sequence (P0C0E6 whole entry)
Kind of data set: Ratio of Vmax to Km for Varicella zoster virus recombinant thymidine kinase. Conditions: Human alphaherpesvirus 3. An outline of the steps:
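Km and Vmax for each compound as VZV TK substrate, from monophosphate formation at 0.5, 2, 5 and 12.5 µM compound. Enzyme in Tris-HCl pH 8 with 2.5 mM ATP and MgCl2, 37 °C, 60 min. Product quantified by reversed-phase HPLC with fluorescence detection (ex 340/em 415 nm).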

Data set [4] concerns Human alphaherpesvirus 3. Kind of data set: Antiviral activity against Varicella zoster virus OKA infected human HEL cells assessed as reduction in viral plaque formation after 5 days. The class given is functional, cell-based. The settings on record: Human alphaherpesvirus 3, strain Oka vaccine, 120 h. An outline of the steps: (§1)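 Confluent HEL cells infected with VZV at 20 PFU/well for 2 h. Residual virus removed, then compound added at varying concentrations in duplicate. Plaques counted after 5 days.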

Data set [5] deals with Human alphaherpesvirus 3. Nature of the data set: Antiviral activity against Varicella zoster virus YS infected human HEL cells assessed as reduction in viral plaque formation after 5 days. The settings on record: Human alphaherpesvirus 3, YS, 120 h. The data set is classed as functional, organism-based. The method in brief:
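Confluent HEL cells infected with VZV at 20 PFU/well for 2 h. Residual virus removed, then compound added at varying concentrations in duplicate. Plaques counted after 5 days. EC50 is the concentration reducing plaque formation by 50% versus untreated controls.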

Data set [6] has as its system Human alphaherpesvirus 3. Nature of the data set: Antiviral activity against thymidine kinase deficient Varicella zoster virus 07/1 infected human HEL cells assessed as reduction in viral plaque formation after 5 days. The class given is functional, organism-based. Conditions: Human alphaherpesvirus 3, 07/1, HEL, 120 h. An outline of the steps: as §1
Substrate in data set [7]: CCCCCc1ccc(-c2cc3cn([C@@H]4O[C@H](CO)[C@@H](O)C4(F)F)c(=O)nc3o2)cc1
Kind of data set: (§2) Activity at Varicella zoster virus recombinant thymidine kinase assessed as 5-monophosphate BCNA formation after 60 mins by HPLC. Conditions: Human alphaherpesvirus 3. The method in brief:
(§3)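 VZV TK (1.5 pg) in 50 mM Tris-HCl pH 8, 2.5 mM MgCl2, 10 mM DTT, 2.5 mM ATP, 10 mM NaF; compound at 0.5, 2, 5 and 12.5 µM in DMSO; 37 °C for 60 min. Stopped in ice-cold methanol and centrifuged. Reversed-phase HPLC with ion-pairing phosphate buffer/acetonitrile gradient; nucleoside and 5'-monophosphate quantified by fluorescence (ex 340, em 415 nm).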

Substrate in data set [8]: CCCCCc1ccc(-c2cc3cn([C@@H]4O[C@H](CO)[C@@H](O)[C@@H]4F)c(=O)nc3o2)cc1
The description is as §2. Conditions: Human alphaherpesvirus 3. An outline of the steps: as §3

Substrate in data set [9]: CCCCCc1ccc(-c2cc3cn([C@@H]4O[C@H](CO)[C@@H](O)[C@H]4F)c(=O)nc3o2)cc1
Described as §2. Conditions: Human alphaherpesvirus 3. The method in brief:
as §3

Substrate in data set [10]: CCCCCc1ccc(-c2cc3cn([C@H]4C[C@H](O)[C@@H](CO)O4)c(=O)nc3o2)cc1
Described as §2. The settings on record: Human alphaherpesvirus 3. An outline of the steps:
as §3

As to `CCCCCc1ccc(-c2cc3cn([C@H]4C[C@H](O)[C@@H](CO)O4)c(=O)nc3o2)cc1` [CF1743], the concentration for half-maximal inhibition (IC50) in data set [1] is 3.3 µM. For the same molecule, the MCC in data set [2] is at least 50 µM.
Consider `CCCCCc1ccc(-c2cc3cn([C@@H]4O[C@H](CO)[C@@H](O)C4(F)F)c(=O)nc3o2)cc1`, for which the IC50 in [1] is 13 µM. Moreover, the Ratio in data set [3] was 14. For the same molecule, the results for the half-maximal effective concentration (EC50) in data set [4], in [5] and in [6] were 1.5 µM, 6.7 µM and above 50 µM, respectively. In data set [2], the MCC was at least 50 µM.
`CCCCCc1ccc(-c2cc3cn([C@@H]4O[C@H](CO)[C@@H](O)[C@H]4F)c(=O)nc3o2)cc1`: in [1], the 50% inhibitory concentration (IC50) came to 2.7 µM. The Ratio in data set [3] worked out at 7.2. Moreover, the EC50 in data set [4] was 0.75 µM; in [6], above 20 µM. For the same molecule, the MCC in data set [2] was above 50 µM.
With `CCCCCc1ccc(-c2cc3cn([C@@H]4O[C@H](CO)[C@@H](O)[C@@H]4F)c(=O)nc3o2)cc1`, the IC50 in data set [1] turned out to be 38 µM. Also, in data set [3], the Ratio came out at 45. Besides, the values for the EC50 in [4], in [5] and in data set [6] were 0.007 µM, 0.011 µM and above 50 µM, respectively. Also, the MCC in data set [2] is above 50 µM.

B1: Thymidine kinase (Varicella-zoster virus), P0C0E6 (protein)
chain: T1 sequence (P0C0E6 whole entry)
For the molecule B1, the Km was found to be 0.95 µM in data set [7], 1.11 µM in data set [8], 0.47 µM in [9] and 1.58 µM in [10]. The maximum rate (Vmax) in data set [7] came to 14 µM/h; in data set [8], 50 µM/h; in data set [9] it was 3.4 µM/h; in data set [10], 22 µM/h.

In general, IC50 refers to the concentration that inhibits the measured activity by half. As usually defined, the EC50 is the concentration at which the effect is half-maximal. One may read the Km as the concentration of substrate that gives half-maximal velocity. In general, Vmax refers to the rate approached at saturating substrate.
